Screening results: PubChem, Johns Hopkins Ion Channel Center
In the library only some 2.3% were active in any assay of this set; here they are far more common.
TRPC6 inh: mouse TRPC6 channel inhibition. HEK293-TRPC6, membrane potential dye, ACh-evoked depolarization; active compounds read low. B-score at 10 µM. 310,000 tested, 1.1% active. AID 2553;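 active = B-score under library mean minus 3 SD, initial fluorescence not abnormally high, positive integrated signal ratio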;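 note: B-score derived from integrated fluorescence ratio over the kinetic read; more negative B-score means stronger inhibition of depolarization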
TRPC6 activator: activates the mouse TRPC6 cation channel; Q61143; HEK293-TRPC6 membrane potential dye fluorescence; active compounds read high; B-score at 10 µM; 310,000 tested, 0.13% active;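 active = B-score of the integrated fluorescence ratio above library mean plus 3 SD, and starting fluorescence ratio within library mean plus 5 SD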;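 note: higher score means more depolarization so channel activation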
TRPC4 inh: blocks the mouse TRPC4 cation channel. Q9QUQ5. B-score at 10 µM. AID 2247. 300,000 tested, 0.39% active. HEK293 TRPC4beta/mu-opioid, DAMGO-evoked Fluo4 calcium flux; active compounds read low;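 active = B-score over 3 SD under the library average, no early fluorescence shift, positive overall ratio signal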
Target sequence (Q9QUQ5 whole entry, looked up): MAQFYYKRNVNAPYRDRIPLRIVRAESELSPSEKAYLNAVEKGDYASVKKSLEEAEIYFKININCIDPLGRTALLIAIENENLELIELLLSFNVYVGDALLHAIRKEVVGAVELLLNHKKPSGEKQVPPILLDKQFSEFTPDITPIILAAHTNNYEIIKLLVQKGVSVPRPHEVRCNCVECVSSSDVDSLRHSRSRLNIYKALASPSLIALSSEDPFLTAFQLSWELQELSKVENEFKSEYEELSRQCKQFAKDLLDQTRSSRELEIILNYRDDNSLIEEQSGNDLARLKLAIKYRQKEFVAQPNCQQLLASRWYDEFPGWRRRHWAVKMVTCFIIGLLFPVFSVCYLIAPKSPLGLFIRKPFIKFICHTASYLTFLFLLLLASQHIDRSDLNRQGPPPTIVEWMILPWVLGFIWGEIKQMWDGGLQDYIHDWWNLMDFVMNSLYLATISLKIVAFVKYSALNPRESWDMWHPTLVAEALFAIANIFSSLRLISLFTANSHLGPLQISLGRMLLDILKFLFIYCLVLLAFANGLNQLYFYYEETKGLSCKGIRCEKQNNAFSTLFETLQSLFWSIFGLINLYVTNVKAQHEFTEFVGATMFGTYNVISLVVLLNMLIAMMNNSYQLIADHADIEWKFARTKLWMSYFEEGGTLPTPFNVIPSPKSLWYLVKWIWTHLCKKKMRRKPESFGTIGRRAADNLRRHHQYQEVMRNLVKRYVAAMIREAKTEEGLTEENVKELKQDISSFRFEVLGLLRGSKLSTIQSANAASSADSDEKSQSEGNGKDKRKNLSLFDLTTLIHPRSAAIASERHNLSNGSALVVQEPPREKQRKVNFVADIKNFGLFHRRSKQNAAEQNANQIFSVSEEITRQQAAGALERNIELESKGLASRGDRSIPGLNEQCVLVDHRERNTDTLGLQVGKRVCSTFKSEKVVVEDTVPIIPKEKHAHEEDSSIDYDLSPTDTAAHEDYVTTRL
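Assay system – HEK293 line stably carrying TRPC4beta and mu-opioid receptor · Doses – single dose · Detection – Fluo4 calcium-dye fluorescence, kinetic read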
TRPC4 agonist: opens the mouse TRPC4 cation channel. HEK293 TRPC4beta/mu-opioid, Fluo4 calcium fluorescence; active compounds read high. B-score at 10 µM. 310,000 tested, 0.49% active;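 active = B-score above 5 SD of library B-scores, and initial fluorescence ratio not above library mean plus 5 SD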;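 note: positive B-score marks a calcium rise read as TRPC4 activation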
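system = HEK293 cells stably co-expressing mouse TRPC4beta and mu-opioid receptor | schedule = Fluo4 dye loading 45 min at room temperature, 110 s recording | measure = B-scored integrated calcium fluorescence ratio | signal = Fluo4 calcium-sensitive dye fluorescence, kinetic, 1 Hz baseline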
TRPC4 potent: allosterically enhances the mouse TRPC4 cation channel; Q9QUQ5; HEK293 TRPC4beta/mu-opioid, DAMGO EC20, Fluo-4 Ca2+ flux; active compounds read high; B-score at 10 µM; 310,000 tested, 0.42% active;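 active = B-score of calcium response area above 5 SD of library B-scores, with initial fluorescence ratio within 5 SD of library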
TRPC4 spec 2: second check of whether TRPC6 inhibitors also affect mouse TRPC4. 920 tested, 42% active. shares compounds with TRPC6 inh. HEK293 TRPC4/MOR, membrane potential dye fluorescence; channel activated by saturating DAMGO dose. inhibition, % at 10 µM;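 active = compounds whose fluorescence signal differed from control wells by over 3 SD, either direction, in both duplicate plates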
TRPC4 spec: tests whether TRPC6 inhibitors also affect mouse TRPC4; shares compounds with TRPC6 inh; HEK293 TRPC4/mu-opioid, membrane potential fluorescence; activity change, negative = inhibition, % at 10 µM; 920 tested, 61% active;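 active = rise or fall in signal beyond 3 SD of buffer-only wells in both replicate plates, either sign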;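 note: integrated kinetic ratio of fluorescence range over baseline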
HEK293 MPD ctr 2-1: second check of TRPC6 inhibitor effects in parental HEK293 cells | shares compounds with TRPC6 inh | parental HEK293 membrane potential dye fluorescence; maximal acetylcholine challenge after compound addition | signal change vs control, % at 10 µM | 920 tested, 31% active;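 active = membrane potential signal moving either way by over 3 SD of the maximum-effect control, in both duplicate plates, meaning non-specific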
HEK293 MPD ctr-1: checks TRPC6 inhibitor effects in parental HEK293 cells | 920 tested, 60% active | parental HEK293 membrane potential dye fluorescence | shares compounds with TRPC6 inh | membrane potential signal change, % at 10 µM;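 active = membrane potential signal shifting up or down by more than 3 SD of buffer-only wells, on both duplicate plates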
HEK293 MPD ctr-2: counter-screen for TRPC6 modulators: effect in parental HEK293 cells | 2,400 tested, 51% active | membrane potential dye fluorescence | shares compounds with TRPC6 inh | membrane potential signal change, % at 10 µM;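 active = membrane potential signal moves up or down beyond 5 SD from buffer-only wells, on both duplicate plates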
HEK293 MPD ctr 2-2: parental HEK293 nonspecific activity of TRPC6 modulators, second screen; shares compounds with TRPC6 inh; membrane potential dye fluorescence; after compound, maximal acetylcholine stimulation; inhibition, % at 10 µM; 2,400 tested, 14% active; AID 488926;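 active = membrane potential signal drops by more than 5 SD from the mean control signal, in both duplicate plates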
TRPC4/MOR mod: selectivity of TRPC6 modulators against mouse TRPC4 | shares compounds with TRPC6 inh | HEK293 TRPC4/mu-opioid, membrane potential fluorescence | percent change from control (negative = decrease, positive = increase), % at 10 µM | 2,400 tested, 69% active | AID 488927;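 active = membrane potential signal moved up or down beyond 5 SD of buffer control wells, in both duplicate plates, actives on both sides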
TRPC4/MOR inh 2: mouse TRPC4 off-target activity of TRPC6 modulators, second screen; shares compounds with TRPC6 inh; HEK293 TRPC4/mu-opioid, membrane potential dye fluorescence; stimulated with maximal-effect DAMGO; inhibition, % at 10 µM; 2,400 tested, 55% active; AID 488928;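 active = drop in membrane potential signal beyond 5 SD of the control wells in both duplicate plates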;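 note: TRPC4 counter screen for TRPC6 hits run under conditions tuned for TRPC6 not TRPC4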
TRPC6 inh conf: mouse TRPC6 inhibitor confirmation; inhibition, % at 10 µM; shares compounds with TRPC6 inh; 3,300 tested, 43% active; HEK293-TRPC6, membrane potential dye, ACh-evoked depolarization;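 active = fluorescence ratio falls more than 5 SD below the full-stimulation control mean, in both duplicate runs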;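 note: integrated fluorescence ratio of peak minus minimum over baseline after agonist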
TRPC6 act conf: confirmation of mouse TRPC6 activators; shares compounds with TRPC6 inh; HEK293-TRPC6 membrane potential dye fluorescence, FDSS; activation, % at 10 µM; 2,800 tested, 11% active;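 active = ratio signal rise beyond 5 SD above unstimulated control wells' mean, seen in both duplicate runs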
Each line names hits and unclear results; the compound was inactive in the other large screens (follow-up assays come after a bar, where shown).

Nc1c([N+](=O)[O-])cc(F)c(N2CCNCC2)c1Br	TRPC6 inh -5.89, TRPC4 potent 23 | HEK293 MPD ctr-2 -127.5% | HEK293 MPD ctr 2-2 inactive | TRPC4/MOR mod -22.5% | TRPC4/MOR inh 2 33.5% | TRPC6 inh conf 39.0% | TRPC6 act conf inactive
COc1ccc(-c2cc(-c3ccccc3)[n+](C)c(-c3ccccc3)c2)cc1	TRPC6 inh -5.57 | HEK293 MPD ctr-2 inactive | HEK293 MPD ctr 2-2 inactive | TRPC4/MOR mod inactive | TRPC4/MOR inh 2 inactive | TRPC6 inh conf inactive | TRPC6 act conf inactive
Cc1cccc(NC(=S)N2CC3CC(C2)c2cccc(=O)n2C3)c1C (stereo not given)	none
CC(Cc1ccccc1)NC(=O)Cc1ccc(N(C)C)cc1 (stereo not given)	none
CC12CCC3C(CC=C4CC(O)CCC43C)C1C/C(=C\c1ccccc1F)C2=O (stereo not given)	none
CN(C)CCSC1c2ccccc2CSc2ccccc21 (stereo not given)	TRPC6 inh -6.22 | HEK293 MPD ctr-2 inactive | HEK293 MPD ctr 2-2 78.0% | TRPC4/MOR mod 11.0% | TRPC4/MOR inh 2 49.5% | TRPC6 inh conf 74.0%
CCn1ccnc1CN1CCCC(C(=O)c2cccc(C(F)(F)F)c2)C1 (stereo not given)	TRPC6 inh -5.08 | HEK293 MPD ctr-2 inactive | HEK293 MPD ctr 2-2 inactive | TRPC4/MOR mod 8.0% | TRPC4/MOR inh 2 65.0% | TRPC6 inh conf 62.5%
Cc1ccc(OP(=O)(Nc2cccc(C)c2)Oc2ccc(C)cc2)cc1	none
C=CCn1c(O)c(C(CC)=Nc2cccc(C(F)(F)F)c2)c(=O)[nH]c1=O	none
CCN(CCO)c1ccc(N=Cc2c(O)n(C)c(=S)[nH]c2=O)cc1	TRPC6 inh -7.52, TRPC6 activator 23.2 | HEK293 MPD ctr-2 162.0% | HEK293 MPD ctr 2-2 inactive | TRPC4/MOR mod 26.0% | TRPC4/MOR inh 2 inactive | TRPC6 inh conf 36.5% | TRPC6 act conf 53.5%
O=C(CCN1CCCCC1)Nc1ccc(Cl)cc1C(=O)c1ccccc1	none
FC(F)(F)c1ccc(CN2CCNCC2)cc1	TRPC4 potent 17
COC(=O)C1=C(c2cccc(OC)c2OC)C[C@@H]2CC[C@H]1N2C(=O)NCCNC(C)=O	none
O=c1[nH]c(=S)n(-c2ccccc2)c(O)c1/C=N/N1CCOCC1	none
CCOC(=O)C(O)(c1ccc(N(CC)C(=O)COc2ccccc2)cc1)C(F)(F)F (stereo not given)	TRPC6 inh -5.05 | HEK293 MPD ctr-2 inactive | HEK293 MPD ctr 2-2 inactive | TRPC4/MOR mod inactive | TRPC4/MOR inh 2 inactive | TRPC6 inh conf inactive | TRPC6 act conf inactive
CCCc1nc2ccccc2c(=O)n1-c1ccc(OC)cc1	none
Cc1nc2c(C(=O)N3CCC4(CC3)OCCO4)cnn2c(C)c1Cc1cccc(Cl)c1	TRPC6 inh -5.23 | HEK293 MPD ctr-2 inactive | HEK293 MPD ctr 2-2 inactive | TRPC4/MOR mod inactive | TRPC4/MOR inh 2 inactive | TRPC6 inh conf 45.0%
Cn1c(=O)n(C)c2cc([N+](=O)[O-])c(N3CCNCC3)cc21	TRPC6 inh -6.28 | HEK293 MPD ctr-2 -276.0% | HEK293 MPD ctr 2-2 69.5% | TRPC4/MOR mod -45.5% | TRPC4/MOR inh 2 54.5% | TRPC6 inh conf 52.0% | TRPC6 act conf inactive
CN1CCN(c2cc(N3CCCCCC3)c(F)cc2[N+](=O)[O-])CC1	TRPC6 inh -6.02 | HEK293 MPD ctr-2 -88.0% | HEK293 MPD ctr 2-2 inactive | TRPC4/MOR mod -23.5% | TRPC4/MOR inh 2 54.5% | TRPC6 inh conf 41.0% | TRPC6 act conf inactive
CNc1cc(Cl)c2nonc2c1[N+](=O)[O-]	none
CCCOP(=O)(OCCC)C(NC(=O)c1cc(OC)c(OC)c(OC)c1)c1ccccc1 (stereo not given)	none
C/C=C1/CC(C)C(C)(O)C(=O)OCC2CCN3CCC(OC1=O)C23 (stereo not given)	TRPC6 inh -6.21 | HEK293 MPD ctr-2 inactive | HEK293 MPD ctr 2-2 81.0% | TRPC4/MOR mod 18.5% | TRPC4/MOR inh 2 inactive | TRPC6 inh conf 78.5% | TRPC6 act conf inactive
CC1CN(c2ccc([N+](=O)[O-])c(N3CCCCC3)c2)CCN1 (stereo not given)	TRPC6 inh -5.35 | HEK293 MPD ctr-2 inactive | HEK293 MPD ctr 2-2 inactive | TRPC4/MOR mod -10.5% | TRPC4/MOR inh 2 inactive | TRPC6 inh conf inactive | TRPC6 act conf inactive
O=[N+]([O-])c1cc(F)c(N2CCCC2)cc1N1CCNCC1	TRPC6 inh -6.9 | TRPC4 spec 2 48.5% | TRPC4 spec -28.9% | HEK293 MPD ctr 2-1 inactive | HEK293 MPD ctr-1 -399.0% | TRPC6 inh conf inactive | TRPC6 act conf inactive
O=P(Nc1c(Cl)cccc1Cl)(c1ccccc1)c1nc2c(s1)CCCC2 (stereo not given)	none
Cc1nn(CC(C)C)c(Cl)c1C(=O)O	none
O=C1C2CCCN2C(c2ccc(Cl)cc2)N1c1ccccn1 (stereo not given)	none
CSCCC(NC(=O)CCC(=O)OC1CC[C@H]2[C@@H]3CC[C@H]4CC(=O)CC[C@]4(C)[C@H]3CC[C@]12C)C(=O)O (stereo not given in full)	none
CCOC(=O)c1c(C)n(Cc2ccco2)c2c1cc(O)c1ccccc12	none
